What was measured:
[1] = target: T1, Serine/threonine-protein kinase B-raf (Homo sapiens, UniProt P15056, V600E); test: Inhibition of B-Raf V600E mutant
[2] = target: T1, Serine/threonine-protein kinase B-raf; test: Inhibition of B-Raf V600E mutant assessed as inhibition of phosphorylated ERK production by cell based assay
How it was run: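 Cell-based readout of phospho-ERK production. The IC50 is the average of three experiments.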

Cytochrome P450 3A4 = Cytochrome P450 3A4 (Homo sapiens, UniProt P08684); test: Inhibition of CYP3A4; format: ADME
Cytochrome P450 2C19 = Cytochrome P450 2C19 (Homo sapiens, UniProt P33261); test: Inhibition of CYP2C19; format: ADME
Cytochrome P450 1A2 = target: T2, Cytochrome P450 1A2 (Homo sapiens, UniProt P05177); test: Inhibition of CYP1A2; format: ADME
T2 sequence (P05177 whole entry): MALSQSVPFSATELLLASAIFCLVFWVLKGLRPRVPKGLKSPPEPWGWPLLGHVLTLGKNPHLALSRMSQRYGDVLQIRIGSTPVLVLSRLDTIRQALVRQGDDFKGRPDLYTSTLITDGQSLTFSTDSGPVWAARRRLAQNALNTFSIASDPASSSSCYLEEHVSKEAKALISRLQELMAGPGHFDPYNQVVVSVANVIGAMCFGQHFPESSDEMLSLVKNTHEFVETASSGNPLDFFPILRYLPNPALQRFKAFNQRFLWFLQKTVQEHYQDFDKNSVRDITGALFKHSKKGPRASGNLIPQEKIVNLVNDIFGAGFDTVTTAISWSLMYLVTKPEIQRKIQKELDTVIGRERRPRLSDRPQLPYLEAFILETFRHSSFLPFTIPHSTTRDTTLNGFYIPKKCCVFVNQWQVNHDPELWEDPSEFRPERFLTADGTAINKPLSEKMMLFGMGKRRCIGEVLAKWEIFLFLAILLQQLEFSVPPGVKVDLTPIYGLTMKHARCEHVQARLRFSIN

[3] = Permeability of the compound across human Caco2 cells; format: ADME, cell-based; conditions: caco-2, read-out: permeability
How it was run: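 Caco-2 permeability is reported as a class: low (<2 × 10^-6 cm/s), medium (2–8 × 10^-6 cm/s), high (>8 × 10^-6 cm/s).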

Caco-2 = test: Permeability ratio of the compound across human Caco2 cells; format: ADME, cell-based
[4] = Aqueous solubility of the compound at pH 6.5; format: physicochemical

T1 sequence (P15056 2-766 V600E limits assumed): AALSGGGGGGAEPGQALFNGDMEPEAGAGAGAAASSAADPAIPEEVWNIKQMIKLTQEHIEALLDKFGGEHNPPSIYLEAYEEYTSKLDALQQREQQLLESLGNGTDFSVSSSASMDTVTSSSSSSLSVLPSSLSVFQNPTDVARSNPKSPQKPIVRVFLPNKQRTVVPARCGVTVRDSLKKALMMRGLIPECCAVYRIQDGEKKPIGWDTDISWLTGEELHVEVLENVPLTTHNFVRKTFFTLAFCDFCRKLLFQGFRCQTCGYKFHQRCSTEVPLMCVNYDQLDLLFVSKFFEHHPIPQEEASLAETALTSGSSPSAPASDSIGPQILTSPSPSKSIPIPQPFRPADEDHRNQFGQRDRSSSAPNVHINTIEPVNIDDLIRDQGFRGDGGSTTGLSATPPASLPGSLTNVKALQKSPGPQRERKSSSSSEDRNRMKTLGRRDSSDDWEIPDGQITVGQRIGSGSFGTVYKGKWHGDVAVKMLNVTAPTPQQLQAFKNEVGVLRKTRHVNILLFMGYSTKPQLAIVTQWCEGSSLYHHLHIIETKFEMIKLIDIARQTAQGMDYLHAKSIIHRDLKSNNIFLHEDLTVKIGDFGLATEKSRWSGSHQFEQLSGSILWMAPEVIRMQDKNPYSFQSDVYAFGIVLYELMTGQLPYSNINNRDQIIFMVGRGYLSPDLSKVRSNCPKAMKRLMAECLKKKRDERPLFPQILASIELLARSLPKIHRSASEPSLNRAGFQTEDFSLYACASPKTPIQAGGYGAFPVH
Sequence of Cytochrome P450 2C19 (P33261 whole entry): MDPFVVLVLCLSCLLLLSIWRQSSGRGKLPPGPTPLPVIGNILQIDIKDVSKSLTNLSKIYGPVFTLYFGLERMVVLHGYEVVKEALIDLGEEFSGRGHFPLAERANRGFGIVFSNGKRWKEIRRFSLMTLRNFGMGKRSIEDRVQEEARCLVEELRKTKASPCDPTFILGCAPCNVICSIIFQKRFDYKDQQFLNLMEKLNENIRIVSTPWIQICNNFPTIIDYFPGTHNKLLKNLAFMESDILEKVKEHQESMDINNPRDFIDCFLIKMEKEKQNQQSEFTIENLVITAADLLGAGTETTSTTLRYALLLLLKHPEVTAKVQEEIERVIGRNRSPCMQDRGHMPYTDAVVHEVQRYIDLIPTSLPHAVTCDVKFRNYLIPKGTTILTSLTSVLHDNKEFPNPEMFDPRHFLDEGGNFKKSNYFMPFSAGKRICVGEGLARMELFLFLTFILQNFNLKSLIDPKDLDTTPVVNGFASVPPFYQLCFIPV
Sequence of Cytochrome P450 3A4 (P08684 whole entry): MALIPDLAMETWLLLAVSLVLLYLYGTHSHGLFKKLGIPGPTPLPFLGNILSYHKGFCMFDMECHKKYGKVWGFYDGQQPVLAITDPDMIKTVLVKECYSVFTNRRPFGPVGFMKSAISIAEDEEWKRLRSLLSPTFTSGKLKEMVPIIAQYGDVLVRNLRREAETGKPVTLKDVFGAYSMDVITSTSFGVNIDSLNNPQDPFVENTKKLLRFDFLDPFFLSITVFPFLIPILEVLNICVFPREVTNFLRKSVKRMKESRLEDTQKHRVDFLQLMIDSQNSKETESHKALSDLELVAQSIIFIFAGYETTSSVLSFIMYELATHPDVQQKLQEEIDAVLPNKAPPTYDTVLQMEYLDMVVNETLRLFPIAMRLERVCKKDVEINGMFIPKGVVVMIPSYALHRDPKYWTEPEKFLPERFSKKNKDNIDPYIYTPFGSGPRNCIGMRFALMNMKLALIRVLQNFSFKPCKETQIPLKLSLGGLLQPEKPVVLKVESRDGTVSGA

## CCOC(=O)c1oc2cnccc2c1Nc1ccc2c(c1)CC/C2=N/O
[1]
  IC50: < 2 nM
[2]
  IC50: 30 nM
Cytochrome P450 3A4
  IC50: 8300 nM
Cytochrome P450 2C19
  IC50: 1180 nM
Cytochrome P450 1A2
  IC50: > 25000 nM

## NCc1ccc(Nc2c(-c3ccccc3)nc3cnccn23)cc1
[1]
  IC50: 1400 nM

## Clc1ccc(Nc2c(-c3ccccc3)nc3cnccn23)cc1
[1]
  IC50: 570 nM
[2]
  IC50: 76000 nM

## Cc1nc2cnccn2c1Nc1ccc(Cl)cc1
[1]
  IC50: 1200 nM

## CCOC(=O)c1nc2cnccn2c1Nc1ccc2c(c1)CC/C2=N\O
[1]
  IC50: 16 nM
[2]
  IC50: 3100 nM

## O/N=C1/CCc2cc(Nc3c(-c4ccccc4)nc4cnccn34)ccc21
[1]
  IC50: 35 nM
[2]
  IC50: 19000 nM

## O/N=C1/CCc2cc(Nc3c(-c4cccnc4)nc4cnccn34)ccc21
[1]
  IC50: 47 nM
[2]
  IC50: 16000 nM

## O/N=C1/CCc2cc(Nc3c(-c4ccco4)nc4cnccn34)ccc21
[1]
  IC50: 4 nM
[2]
  IC50: 1400 nM

## CCOC(=O)c1sc2cnccc2c1Nc1ccc2c(c1)CC/C2=N/O
[1]
  IC50: 3 nM
[2]
  IC50: 280 nM
Cytochrome P450 3A4
  IC50: 50 nM
Cytochrome P450 2C19
  IC50: 129 nM
Cytochrome P450 1A2
  IC50: 616 nM

## CN(C)C(=O)c1sc2cnccc2c1Nc1ccc2c(c1)CC/C2=N/O
[1]
  IC50: 40 nM
[2]
  IC50: 5800 nM

## CN(C)CCNC(=O)c1sc2cnccc2c1Nc1ccc2c(c1)CC/C2=N/O
[1]
  IC50: 52 nM
[2]
  IC50: 8200 nM

## O/N=C1/CCc2cc(Nc3csc4cnccc34)ccc21
[1]
  IC50: 32 nM
[2]
  IC50: 7300 nM

## O/N=C1/CCc2cc(Nc3c(-c4ccccc4)sc4cnccc34)ccc21
[1]
  IC50: 3 nM
[2]
  IC50: 1500 nM

## O/N=C1/CCc2cc(Nc3c(-c4cccnc4)sc4cnccc34)ccc21
[1]
  IC50: 3 nM
[2]
  IC50: 170 nM

## CCCC(=O)c1sc2cnccc2c1Nc1ccc2c(c1)CC/C2=N/O
[1]
  IC50: < 2 nM
[2]
  IC50: 140 nM

## CN(C)C(=O)c1oc2cnccc2c1Nc1ccc2c(c1)CC/C2=N\O
[1]
  IC50: 5 nM
[2]
  IC50: 340 nM

## CN(C)CCNC(=O)c1oc2cnccc2c1Nc1ccc2c(c1)CC/C2=N\O
[1]
  IC50: 2 nM
[2]
  IC50: 40 nM
[3]
  Papp: > 8 ×10⁻⁶ cm/s
Caco-2
  Ratio: 0.9
[4]
  solubility: > 1000 µg/mL

## Cc1ccc(-c2oc3cnccc3c2Nc2ccc3c(c2)CC/C3=N\O)cc1
[1]
  IC50: 3 nM
[2]
  IC50: 2000 nM

## O/N=C1\CCc2cc(Nc3c(-c4ccccn4)oc4cnccc34)ccc21
[1]
  IC50: < 2 nM
[2]
  IC50: 150 nM

## O/N=C1/CCc2cc(Nc3c(-c4cccnc4)oc4cnccc34)ccc21
[1]
  IC50: < 2 nM
[2]
  IC50: 960 nM

## Cc1cc(-c2oc3cnccc3c2Nc2ccc3c(c2)CC/C3=N\O)no1
[1]
  IC50: < 2 nM
[2]
  IC50: 365 nM

## O/N=C1\CCc2cc(Nc3c(-c4ncccn4)oc4cnccc34)ccc21
[1]
  IC50: 0.2 nM
[2]
  IC50: 5 nM
[3]
  Papp: > 8 ×10⁻⁶ cm/s
Caco-2
  Ratio: 0.9

## Oc1cc(-c2nc(-c3ccccc3)[nH]c2-c2ccncc2)ccc1Cl
[1]
  IC50: 10 nM

Source: ChEMBL document CHEMBL1667771, “The discovery of furo[2,3-c]pyridine-based indanone oximes as potent and selective B-Raf inhibitors” (Bioorg Med Chem Lett, 2011)
